Experiments:
4T1 [1] = test: Drug uptake in mouse 4T1 cells implanted in BALB/c mouse assessed per gram of tissue at 0.18 mg/kg, ip after 72 hrs by HPLC-based fluorescence analysis; assay type: ADME, organism-based; conditions: in vivo
How it was run: (§1)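 Female BALB/c mice with 4T1 cells (1 × 10^6 in HBSS) implanted in left rear thigh; single i.p. dose, 7 in ethanol/PEG400/H2O (2/3/5) with 0.1% DMSO, mono-L-aspartyl chlorin e6 in saline; kept dark until sacrifice. Tissues washed, frozen, homogenized in CH3OH/DMSO/H2O (32/8/1), centrifuged 2300×g; supernatant analysed by HPLC with fluorescence detection; three animals per time point.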

[2] = Induction of reactive oxygen generation assessed as quantum yield of singlet oxygen generation in O2 saturated D2O containing 0.1% DMSO by spectrometry; assay type: physicochemical
How it was run: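 Photosensitizer in D2O with 0.1% DMSO, absorbance set to 0.4 at its excitation wavelength, oxygen-purged 1 min; singlet-oxygen luminescence recorded with NIR photomultiplier cooled to 193 K; TPPS as reference.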

[3] = Induction of reactive oxygen generation assessed as quantum yield of hydroxyl radical generation in O2 saturated PBS containing 1% DMSO under photoirradiation by spectrometry relative to control hematoporphyrin; assay type: physicochemical; conditions: buffer
How it was run: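 Photosensitizer (1.00 µM) with HPF (2.00 µM) in PBS containing 1% DMSO, oxygenated 1 min, irradiated with 100-W halogen lamp through λ>500 nm cutoff filter at 37°C; hematoporphyrin as reference.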

HeLa = test: Dark cytotoxicity against human HeLa cells at 0.5 uM assessed as cell survival preincubated for 24 hrs measured by WST-8 assay in absence of photoirradiation; assay type: cell-based
How it was run: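 HeLa cells were seeded at 5 × 10^3 per well in DMEM with 10% FCS and grown for 24 h at 37°C. They were then exposed for 24 h to 0.5 µM photosensitizer (1% DMSO final), washed, and not irradiated. Viability was read 24 h later by WST-8 absorbance at 450 nm and expressed as percent of untreated wells.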

[4] = Photocytotoxicity against mouse B16-F1 cells assessed as cell survival preincubated for 24 hrs followed by irradiation at 16 J/cm2 measured at 24 hrs by WST-8 assay; assay type: functional, cell-based; conditions: B16-F1, light or radiation study
How it was run: (§2)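 Cells (5 × 10^3/well) in DMEM with 10% FCS, 24 h at 37°C, 5% CO2; photosensitizer 1–50000 nM (1% DMSO final) for 24 h, washed, fresh medium. Irradiated with 100-W halogen lamp through λ>500 nm or λ>600 nm cutoff filter to 16 J·cm−2; WST-8 absorbance at 450 nm 24 h later, survival normalized to no-drug wells.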

4T1 [5] = test: Photocytotoxicity against mouse 4T1 cells assessed as cell survival preincubated for 24 hrs followed by irradiation at 16 J/cm2 measured at 24 hrs by WST-8 assay; assay type: functional, cell-based; conditions: 4T1, light or radiation study; how it was run: as §2
[6] = Photocytotoxicity against human U87 cells assessed as cell survival preincubated for 24 hrs followed by irradiation at 16 J/cm2 measured at 24 hrs by WST-8 assay; assay type: functional, cell-based, U-87MG ATCC; conditions: U-87 MG, light or radiation study; how it was run: as §2
U-251 = test: Photocytotoxicity against human U251 cells assessed as cell survival preincubated for 24 hrs followed by irradiation at 16 J/cm2 measured at 24 hrs by WST-8 assay; assay type: functional, cell-based; conditions: U-251, light or radiation study; how it was run: as §2
[7] = Drug uptake in nucleus of human Hela cells at 0.5 uM preincubated for 24 hrs followed by MitoTracker Green FM addition for 30 mins by CSLM analysis; assay type: ADME, cell-based; conditions: 0.5 h
How it was run: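 HeLa cells (1 × 10^4) plated 24 h, incubated 24 h with 0.5 µM final photosensitizer (1% DMSO), washed, stained 30 min with 250 nM MitoTracker Green FM in HBSS at 37°C, fixed in 4% paraformaldehyde. Confocal imaging: red λex 488/λem 650 nm; green λex 488/λem 505–530 nm.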

Lung = test: Drug uptake in BALB/c mouse lung implanted with mouse 4T1 cells assessed per gram of tissue at 0.18 mg/kg, ip after 12 hrs by HPLC-based fluorescence analysis; assay type: ADME, organism-based; conditions: in vivo
How it was run: (§3)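 Female BALB/c mice bearing 4T1 thigh tumours received an i.p. dose in ethanol/PEG400/H2O (2/3/5) with 0.1% DMSO, or in saline, and were kept dark until killed. Tissues were weighed (100 mg), homogenised in CH3OH/DMSO/H2O (32/8/1) and centrifuged twice at 2300×g at 4°C. Supernatants were analysed by HPLC with fluorescence detection (λex 404/λem 654 nm or λex 400/λem 666 nm). n = 3 per time point.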

Stomach = test: Drug uptake in BALB/c mouse stomach implanted with mouse 4T1 cells assessed per gram of tissue at 0.18 mg/kg, ip after 12 hrs by HPLC-based fluorescence analysis; assay type: ADME, organism-based; conditions: in vivo; how it was run: as §1
Liver [8] = test: Drug uptake in BALB/c mouse liver implanted with mouse 4T1 cells assessed per gram of tissue at 0.18 mg/kg, ip after 12 hrs by HPLC-based fluorescence analysis; assay type: ADME, organism-based; conditions: in vivo; how it was run: as §3
[9] = Drug uptake in BALB/c mouse large intestine implanted with mouse 4T1 cells assessed per gram of tissue at 0.18 mg/kg, ip after 12 hrs by HPLC-based fluorescence analysis; assay type: ADME, organism-based; conditions: in vivo; how it was run: as §3
[10] = Drug uptake in BALB/c mouse large intestine implanted with mouse 4T1 cells assessed per gram of tissue at 0.18 mg/kg, ip after 24 hrs by HPLC-based fluorescence analysis; assay type: ADME, organism-based; conditions: in vivo; how it was run: as §3
Kidney = test: Drug uptake in BALB/c mouse kidney implanted with mouse 4T1 cells assessed per gram of tissue at 0.18 mg/kg, ip after 24 hrs by HPLC-based fluorescence analysis; assay type: ADME, organism-based; conditions: in vivo; how it was run: as §3
Urinary bladder [11] = test: Drug uptake in BALB/c mouse bladder implanted with mouse 4T1 cells assessed per gram of tissue at 0.18 mg/kg, ip after 24 hrs by HPLC-based fluorescence analysis; assay type: ADME, organism-based; conditions: in vivo; how it was run: as §3
Heart = test: Drug uptake in BALB/c mouse heart implanted with mouse 4T1 cells assessed per gram of tissue at 0.18 mg/kg, ip after 48 hrs by HPLC-based fluorescence analysis; assay type: ADME, organism-based; conditions: in vivo; how it was run: as §3
Spleen = test: Drug uptake in BALB/c mouse spleen implanted with mouse 4T1 cells assessed per gram of tissue at 0.18 mg/kg, ip after 48 hrs by HPLC-based fluorescence analysis; assay type: ADME, organism-based; conditions: in vivo; how it was run: as §1
Urinary bladder [12] = test: Drug uptake in BALB/c mouse bladder implanted with mouse 4T1 cells assessed per gram of tissue at 0.18 mg/kg, ip after 48 hrs by HPLC-based fluorescence analysis; assay type: ADME, organism-based; conditions: in vivo; how it was run: as §3
4T1 [13] = test: Drug uptake in mouse 4T1 cells implanted in BALB/c mouse assessed per gram of tissue at 0.18 mg/kg, ip after 48 hrs by HPLC-based fluorescence analysis; assay type: ADME, organism-based; conditions: in vivo; how it was run: as §1
Liver [14] = test: Drug uptake in BALB/c mouse liver implanted with mouse 4T1 cells assessed per gram of tissue at 0.18 mg/kg, ip after 72 hrs by HPLC-based fluorescence analysis; assay type: ADME, organism-based; conditions: in vivo; how it was run: as §3
[15] = Drug uptake in BALB/c mouse small intestine implanted with mouse 4T1 cells assessed per gram of tissue at 0.18 mg/kg, ip after 72 hrs by HPLC-based fluorescence analysis; assay type: ADME, organism-based; conditions: in vivo; how it was run: as §1
Mus musculus = test: Drug uptake in mouse 4T1 cells implanted BALB/c mouse assessed as time for drug accumulation at 0.045 to 0.36 mg/kg, ip administered for 48 hrs followed by irradiation at 40 mW/cm2; conditions: in vivo

Structure (SMILES): CN1CC2C3=N/C(=C(/c4c(F)c(F)c(S[C@@H]5O[C@H](CO)[C@@H](O)[C@H](O)[C@H]5O)c(F)c4F)C4=N/C(=C(/c5c(F)c(F)c(F)c(F)c5F)c5ccc([nH]5)/C(c5c(F)c(F)c(S[C@@H]6O[C@H](CO)[C@@H](O)[C@H](O)[C@H]6O)c(F)c5F)=C5/C=CC(=N5)C3c3c(F)c(F)c(F)c(F)c3F)C=C4)C2C1 (stereo partly drawn)
- Drug uptake (4T1 [1]): 1.8 ng/g
- Activity [2]: 0.25
- Ratio [3]: 1.2
- Activity (HeLa): Non-toxic
- EC50 [4]: 0.5 nM
- EC50 (4T1 [5]): 0.5 nM
- EC50 [6]: 0.1 nM
- EC50 (U-251): 0.5 nM
- Drug uptake [7]: Not Active
- Drug uptake (Lung): 30 ng
- Drug uptake (Stomach): 20 ng/g
- Drug uptake (Liver [8]): 60 ng/g
- Drug uptake [9]: 41 ng
- Drug uptake [10]: 60 ng/g
- Drug uptake (Kidney): 18 ng
- Drug uptake (Urinary bladder [11]): 77 ng
- Drug uptake (Heart): 2.1 ng/g
- Drug uptake (Spleen): 14 ng
- Drug uptake (Urinary bladder [12]): 3 ng/g
- Drug uptake (4T1 [13]): 1.4 ng/g
- Drug uptake (Liver [14]): 14 ng
- Drug uptake [15]: 9.8 ng/g
- Time (Mus musculus): 48 h
